GI50, Activity and inhibition data for four compounds are collected here from ChEMBL document CHEMBL1138226, “Biological mechanisms of action of novel C-10 non-acetal trioxane dimers in prostate cancer cell lines” (2006).

Test [1] deals with TRAMP-C1A. As to the kind of experiment: Growth inhibition of mouse C1A cells after 72 hrs by MTT assay. The class given is functional. A digest of the protocol: (§1)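 Seeded overnight at C1A 2500, C2H 1500 or LNCaP 10,000 cells/well, then exposed to a range of concentrations or ethanol vehicle for 72 h. MTT added for 4 h, cells solubilized in 20% SDS/0.02 N HCl, absorbance read at 570 nm. Concentration for 50% growth inhibition (GI50) calculated. Replicate wells ± SD; ≥3 independent experiments.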
(In general: Tetrazolium assays rely on reduction of a dye to a coloured formazan, in cell work by metabolically active cells.)

The target of test [2] is Cyclin-dependent kinase 2 (Homo sapiens) (UniProt P24941). As to the kind of experiment: Inhibition of CDK2 kinase activity assessed as decrease in histone H1 phosphorylation in LNCaP cells at 50 nM after 72 hrs by Western blot analysis. The class given is functional, cell-based. A digest of the protocol: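 LNCaP cells given 50 nM or vehicle for 72 h, lysed in NP40 buffer. Lysate (100 μg) immunoprecipitated overnight at 4 °C with cdk2 antibody on protein A/G beads. Beads incubated 30 min at 30 °C with 2 μg histone H1, 20 μM ATP and 5 μCi [γ-32P]ATP. Reaction resolved by SDS-PAGE and phospho-H1 detected by autoradiography, with cdk2 immunoblot alongside.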

Test [3] has as its system LNCaP. As to the kind of experiment: Inhibition of cyclin D1 expression in LNCaP cells at 50 nM after 72 hrs by Western blot analysis. The following applies: Homo sapiens. The test is classed as functional, cell-based. An outline of the steps: (§2)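 Sub-confluent LNCaP cells given 50 nM or ethanol vehicle for 72 h. Lysed in Triton X-100/SDS buffer with protease and phosphatase inhibitors, run on SDS-PAGE, blotted to PVDF, probed overnight at 4 °C, detected by HRP chemiluminescence. Bands quantified by densitometry, normalized to actin and expressed relative to control.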
Background: In western blotting, separated proteins are transferred to a membrane and probed.

The test system of test [4] is LNCaP. As to the kind of experiment: Decrease in CDK4 expression in LNCaP cells at 50 nM after 72 hrs by Western blot analysis. Details: scale not given: the % may be the effect or the level left. The test is classed as functional, Homo sapiens. An outline of the steps:
as §2

Test [5] concerns LNCaP. As to the kind of experiment: Increase in p27 expression in LNCaP cells at 50 nM after 72 hrs relative to control by Western blot analysis. The test is classed as functional, Homo sapiens. An outline of the steps: as §2
For test [6], the system named is LNCaP. As to the kind of experiment: Induction of early apoptosis in LNCaP cells at 50 nM after 72 hrs relative to control by V-PE/7-AAD staining. The class given is functional, Homo sapiens. A digest of the protocol:
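Sub-confluent LNCaP cells given 50 nM or vehicle for 72 h, trypsinized, washed in cold PBS, stained with annexin V-PE and 7-AAD for 15 min in the dark, analysed by flow cytometry. Early apoptosis = annexin V-positive only. Reported as fold over control ± SEM; ANOVA.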

In test [7] the test system is LNCaP. As to the kind of experiment: Cell cycle arrest in LNCaP cells by accumulation at G1/S phase at 50 nM after 72 hrs by PI staining. The class given is functional, cell-based. To be noted: Homo sapiens. A digest of the protocol:
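Sub-confluent LNCaP cells given vehicle (ethanol) or 50 nM for 72 h. Cells fixed in ice-cold 70% ethanol at 4 °C for ≥30 min, then stained with PI (10 μg/mL) plus RNase A (100 μg/mL) for 30 min in the dark. Phase distribution read by flow cytometry. Mean of three independent experiments ± SEM.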

Test [8] concerns LNCaP. As to the kind of experiment: Increase in p21 expression in LNCaP cells at 50 nM after 72 hrs relative to control by Western blot analysis. The test is classed as functional, Homo sapiens. An outline of the steps:
as §2

The test system of test [9] is LNCaP. As to the kind of experiment: Increase in bax expression in LNCaP cells at 50 nM after 72 hrs by Western blot analysis. The class given is functional, cell-based. To be noted: Homo sapiens. An outline of the steps: as §2
Test [10] deals with LNCaP. As to the kind of experiment: Decrease in Cyclin E expression in LNCaP cells at 50 nM after 72 hrs by Western blot analysis. The class given is functional, cell-based. To be noted: Homo sapiens. A digest of the protocol: as §2
Test [11] has as its system LNCaP. As to the kind of experiment: Increase in p53 expression in LNCaP cells at 50 nM after 72 hrs relative to control by Western blot analysis. To be noted: Homo sapiens. The class given is functional, cell-based. An outline of the steps: as §2
The subject of test [12] is LNCaP. As to the kind of experiment: Inhibition of CDK2 expression in LNCaP cells at 50 nM after 72 hrs by Western blot analysis. The class given is functional, cell-based. The following applies: Homo sapiens. An outline of the steps:
as §2

In test [13] the test system is TRAMP-C2H. As to the kind of experiment: Growth inhibition of mouse C2H cells after 72 hrs by MTT assay. The test is classed as functional. A digest of the protocol: as §1
Test [14] relates to LNCaP. As to the kind of experiment: Growth inhibition of human LNCaP cells after 72 hrs by MTT assay. The test is classed as functional. A digest of the protocol: as §1
The test system of test [15] is LNCaP. As to the kind of experiment: Growth inhibition of human LNCaP cells at 100 nM after 72 hrs by MTT assay. The test is classed as functional. An outline of the steps:
as §1

The test system of test [16] is LNCaP. As to the kind of experiment: Cell cycle arrest in LNCaP cells by accumulation at G2/M phase at 50 nM after 72 hrs by PI staining. The class given is functional, cell-based. The following applies: Homo sapiens. An outline of the steps:
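Sub-confluent LNCaP (RPMI, 10% FBS, 37 °C, 5% CO2) exposed to 50 nM or ethanol vehicle (≤0.002%) for 72 h; harvested, fixed in ice-cold 70% ethanol ≥30 min at 4 °C; ~10^6 cells stained with PI (10 μg/mL) plus RNase A (100 μg/mL) 30 min in dark; FACS; % cells in G0/G1, S, G2/M, mean of three independent experiments ± SEM.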

For test [17], the system named is LNCaP. As to the kind of experiment: Induction of late apoptosis in LNCaP cells at 50 nM after 72 hrs relative to control by V-PE/7-AAD staining. The test is classed as functional, cell-based. To be noted: Homo sapiens. A digest of the protocol:
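Sub-confluent LNCaP treated 72 h with 50 nM or ethanol vehicle; trypsinized, washed twice in ice-cold PBS, stained with annexin V-PE and 7-AAD 15 min in dark, analysed by FACS; late stage scored as annexin V plus 7-AAD positive; mean fold increase ± SEM normalized to control (=1.0), ANOVA.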

Test [18] deals with LNCaP. As to the kind of experiment: Increase in CDK6 expression in LNCaP cells at 50 nM after 72 hrs by Western blot analysis. The test is classed as functional, cell-based. The following applies: Homo sapiens. A digest of the protocol: as §2
Test [19] deals with LNCaP. As to the kind of experiment: Inhibition of DNA synthesis in human LNCaP cells at 50 nM after 72 hrs by BrdU incorporation assay. The test is classed as functional. Details: scale not given: the % may be the effect or the level left. An outline of the steps:
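LNCaP cells given 50 nM or vehicle for 72 h, pulsed 30 min with 100 μg/mL BrdU plus 1 μg/mL FdU. Cells fixed, DNA denatured with 2 N HCl, neutralized with borate pH 8.5, stained with anti-BrdU and Alexa 488 secondary plus PI, then read by flow cytometry. Normalized to control ± SEM; ANOVA.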
In general terms: Incorporation of labelled thymidine or its analogues reports DNA synthesis.

Test [20] deals with TRAMP-C2H. As to the kind of experiment: Inhibition of DNA synthesis in mouse C2H cells at 50 nM after 72 hrs by BrdU incorporation assay. More on the design: scale not given: the % may be the effect or the level left. The class given is functional. An outline of the steps:
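Sub-confluent C2H cells given 50 nM or vehicle for 72 h, labelled with BrdU for 4 h, incorporation measured by colorimetric BrdU ELISA at 370 nm. Expressed as % of control ± SEM; ANOVA.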

In test [21] the test system is LNCaP. As to the kind of experiment: Decrease in Bcl2 expression in LNCaP cells at 50 nM after 72 hrs by Western blot analysis. To be noted: Homo sapiens. The class given is functional, cell-based. A digest of the protocol: as §2

Molecules are shown by their SMILES. The source made the active and inactive calls. The calls are words filed in the database; no cut-off is given here.

One may read the GI50 as the concentration giving 50% growth inhibition. In the case of `CCOP(=O)(OCC)OCC(C[C@H]1O[C@@H]2O[C@@]3(C)CC[C@H]4[C@H](C)CC[C@@H]([C@H]1C)[C@@]24OO3)C[C@H]1O[C@@H]2O[C@@]3(C)CC[C@H]4[C@H](C)CC[C@@H]([C@H]1C)[C@@]24OO3` (stereo not given in full), the GI50 in test [1] turned out to be 0.0422 µM; in test [13] it was 0.0394 µM; in test [14], 0.0363 µM. The outcome in [2], in test [3], in test [7], in test [9], in [10] and in [12] was Active. Moreover, the Activity in test [4] amounted to 10%; in test [5], 6.5; in test [6], 4; in test [8], 9. In addition, in [11], the outcome was inactive.
As usually defined, the inhibition is the change of the read-out against control, counted positive when it falls. Take `COc1cccc2c1C(=O)c1c(O)c3c(c(O)c1C2=O)C[C@@](O)(C(=O)CO)C[C@@H]3O[C@H]1C[C@H](N)[C@H](O)[C@H](C)O1` [DOXORUBICIN]: testing at 0.1 µM in test [15] gave an inhibition of 69%. Besides, the GI50 worked out at 0.0204 µM in test [1], 0.0158 µM in test [13] and 0.0453 µM in test [14]. Also, the outcome in test [16] and in [17] was Active.
In turn, `C[C@H]1[C@@H](CC(CNc2ccccc2)C[C@H]2O[C@@H]3O[C@@]4(C)CC[C@H]5[C@H](C)CC[C@@H]([C@H]2C)[C@@]35OO4)O[C@@H]2O[C@@]3(C)CC[C@H]4[C@H](C)CC[C@@H]1[C@@]24OO3` (stereo not given in full) displayed an inhibition at 0.1 µM in test [15] of 97%. For the same compound, the results for the 50% growth inhibitory concentration (GI50) in test [1], in [13] and in [14] were 0.018 µM, 0.017 µM and 0.0179 µM, respectively. Also, the result in [18], in test [2], in test [3], in test [21], in test [7] and in test [9] was Active. Further, the result in [10] and in test [12] was Active. The Activity in test [19] is listed as over 90%; in [20], over 90%; in test [4], 10%; in [5], 6.5; in test [6], 4; in test [8], 9. Besides, the result in test [11] was inactive.
As to `C[C@H]1[C@@H](CC(COP(=O)(Oc2ccccc2)Oc2ccccc2)C[C@H]2O[C@@H]3O[C@@]4(C)CC[C@H]5[C@H](C)CC[C@@H]([C@H]2C)[C@@]35OO4)O[C@@H]2O[C@@]3(C)CC[C@H]4[C@H](C)CC[C@@H]1[C@@]24OO3` (stereo not given in full), the GI50 in test [1] was found to be 0.0319 µM; in test [13], 0.0448 µM; in test [14] it was 0.0344 µM. Besides, the outcome in test [18], in [2], in test [3], in test [21], in test [7] and in test [9] was Active. Also, the outcome in test [10] and in test [12] was Active. The Activity was 10% in [4], 6.5 in test [5], 4 in test [6] and 9 in test [8]. The result in test [11] was inactive.
